Assay results taken from article PMC7744997 (Clinical Infectious Diseases: An Official Publication of …, 2020).

Assay: Laboratory safety in RSV-infected infants
Type: in vivo, human
Summary of the method: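 Clinical laboratory tests were run in RSV-infected infants (>1 to ≤24 months) given oral drug or placebo once daily for 7 days. Abnormalities were graded with the DMID Pediatric Toxicity Tables (November 2007 version). Patients were followed for 28 days after randomisation.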

CS(=O)(=O)CCCn1c(Cn2c(=O)n(CC(F)(F)F)c3ccncc32)cc2cc(Cl)ccc21 [JNJ-53718678]
Hemoglobin Grade 1 (treatment-emergent worst toxicity grade) (All cohorts, n=37): 2 (5) no. (%) | Hemoglobin Grade 2 (treatment-emergent worst toxicity grade) (All cohorts, n=37): 1 (3) no. (%) | Hyperkalemia Grade 1 (treatment-emergent worst toxicity grade) (All cohorts, n=37): 10 (27) no. (%) | Hyperkalemia Grade 2 (treatment-emergent worst toxicity grade) (All cohorts, n=37): 2 (5) no. (%) | Hypoglycemia Grade 1 (treatment-emergent worst toxicity grade) (All cohorts, n=37): 3 (8) no. (%) | Hyponatremia Grade 2 (treatment-emergent worst toxicity grade) (All cohorts, n=37): 3 (8) no. (%) | Eosinophils/leukocytes: Above (treatment-emergent nongraded abnormality) (All, n=26): 7 (27) no. (%) | Eosinophils/leukocytes: Below (treatment-emergent nongraded abnormality) (All, n=26): 1 (4) no. (%) | Lymphocytes/leukocytes: Above (treatment-emergent nongraded abnormality) (All, n=26): 6 (23) no. (%) | Lymphocytes/leukocytes: Below (treatment-emergent nongraded abnormality) (All, n=26): 1 (4) no. (%) | Monocytes/leukocytes: Above (treatment-emergent nongraded abnormality) (All, n=26): 5 (19) no. (%) | Monocytes/leukocytes: Below (treatment-emergent nongraded abnormality) (All, n=26): 3 (12) no. (%) | Neutrophils/leukocytes: Above (treatment-emergent nongraded abnormality) (All, n=26): 1 (4) no. (%) | Neutrophils/leukocytes: Below (treatment-emergent nongraded abnormality) (All, n=26): 6 (23) no. (%) | Urea: Above (treatment-emergent nongraded abnormality) (All, n=33): 1 (3) no. (%) | Urea: Below (treatment-emergent nongraded abnormality) (All, n=33): 5 (15) no. (%) | Bicarbonate: Above (treatment-emergent nongraded abnormality) (All, n=35): 3 (9) no. (%) | Bicarbonate: Below (treatment-emergent nongraded abnormality) (All, n=35): 6 (17) no. (%) | Eosinophils: Above (treatment-emergent nongraded abnormality) (All, n=35): 7 (20) no. (%) | Eosinophils: Below (treatment-emergent nongraded abnormality) (All, n=35): 0 no. (%) | Lymphocytes: Above (treatment-emergent nongraded abnormality) (All, n=36): 6 (17) no. (%) | Lymphocytes: Below (treatment-emergent nongraded abnormality) (All, n=36): 0 no. (%) | Alkaline phosphatase: Above (treatment-emergent nongraded abnormality) (All, n=37): 2 (5) no. (%) | Alkaline phosphatase: Below (treatment-emergent nongraded abnormality) (All, n=37): 3 (8) no. (%) | Chloride: Above (treatment-emergent nongraded abnormality) (All, n=37): 5 (14) no. (%) | Chloride: Below (treatment-emergent nongraded abnormality) (All, n=37): 1 (3) no. (%) | Erythrocytes: Above (treatment-emergent nongraded abnormality) (All, n=37): 4 (11) no. (%) | Erythrocytes: Below (treatment-emergent nongraded abnormality) (All, n=37): 3 (8) no. (%) | Leukocytes: Above (treatment-emergent nongraded abnormality) (All, n=37): 6 (16) no. (%) | Eosinophils/leukocytes: Above (treatment-emergent nongraded abnormality) (High (cohorts 1d,2c,3c), n=4): 1 (25) no. (%) | Eosinophils/leukocytes: Below (treatment-emergent nongraded abnormality) (High (cohorts 1d,2c,3c), n=4): 0 no. (%) | Lymphocytes/leukocytes: Above (treatment-emergent nongraded abnormality) (High (cohorts 1d,2c,3c), n=4): 1 (25) no. (%) | Lymphocytes/leukocytes: Below (treatment-emergent nongraded abnormality) (High (cohorts 1d,2c,3c), n=4): 0 no. (%) | Monocytes/leukocytes: Above (treatment-emergent nongraded abnormality) (High (cohorts 1d,2c,3c), n=4): 0 no. (%) | Monocytes/leukocytes: Below (treatment-emergent nongraded abnormality) (High (cohorts 1d,2c,3c), n=4): 0 no. (%) | Neutrophils/leukocytes: Above (treatment-emergent nongraded abnormality) (High (cohorts 1d,2c,3c), n=4): 0 no. (%) | Neutrophils/leukocytes: Below (treatment-emergent nongraded abnormality) (High (cohorts 1d,2c,3c), n=4): 0 no. (%) | Bicarbonate: Above (treatment-emergent nongraded abnormality) (High (cohorts 1d,2c,3c), n=8): 0 no. (%) | Bicarbonate: Below (treatment-emergent nongraded abnormality) (High (cohorts 1d,2c,3c), n=8): 3 (38) no. (%) | Eosinophils: Above (treatment-emergent nongraded abnormality) (High (cohorts 1d,2c,3c), n=8): 0 no. (%) | Eosinophils: Below (treatment-emergent nongraded abnormality) (High (cohorts 1d,2c,3c), n=8): 0 no. (%) | Alkaline phosphatase: Above (treatment-emergent nongraded abnormality) (High (cohorts 1d,2c,3c), n=9): 0 no. (%) | Alkaline phosphatase: Below (treatment-emergent nongraded abnormality) (High (cohorts 1d,2c,3c), n=9): 0 no. (%) | Chloride: Above (treatment-emergent nongraded abnormality) (High (cohorts 1d,2c,3c), n=9): 0 no. (%) | Chloride: Below (treatment-emergent nongraded abnormality) (High (cohorts 1d,2c,3c), n=9): 0 no. (%) | Erythrocytes: Above (treatment-emergent nongraded abnormality) (High (cohorts 1d,2c,3c), n=9): 0 no. (%) | Erythrocytes: Below (treatment-emergent nongraded abnormality) (High (cohorts 1d,2c,3c), n=9): 1 (11) no. (%) | Hemoglobin Grade 1 (treatment-emergent worst toxicity grade) (High (cohorts 1d,2c,3c), n=9): 0 no. (%) | Hemoglobin Grade 2 (treatment-emergent worst toxicity grade) (High (cohorts 1d,2c,3c), n=9): 0 no. (%) | Hyperkalemia Grade 1 (treatment-emergent worst toxicity grade) (High (cohorts 1d,2c,3c), n=9): 1 (11) no. (%) | Hyperkalemia Grade 2 (treatment-emergent worst toxicity grade) (High (cohorts 1d,2c,3c), n=9): 1 (11) no. (%) | Hypoglycemia Grade 1 (treatment-emergent worst toxicity grade) (High (cohorts 1d,2c,3c), n=9): 3 (33) no. (%) | Hyponatremia Grade 2 (treatment-emergent worst toxicity grade) (High (cohorts 1d,2c,3c), n=9): 1 (11) no. (%) | Leukocytes: Above (treatment-emergent nongraded abnormality) (High (cohorts 1d,2c,3c), n=9): 3 (33) no. (%) | Lymphocytes: Above (treatment-emergent nongraded abnormality) (High (cohorts 1d,2c,3c), n=9): 1 (11) no. (%) | Lymphocytes: Below (treatment-emergent nongraded abnormality) (High (cohorts 1d,2c,3c), n=9): 0 no. (%) | Urea: Above (treatment-emergent nongraded abnormality) (High (cohorts 1d,2c,3c), n=9): 0 no. (%) | Urea: Below (treatment-emergent nongraded abnormality) (High (cohorts 1d,2c,3c), n=9): 0 no. (%) | Eosinophils/leukocytes: Above (treatment-emergent nongraded abnormality) (Low (cohorts 1a,2a,3a), n=9): 2 (22) no. (%) | Eosinophils/leukocytes: Below (treatment-emergent nongraded abnormality) (Low (cohorts 1a,2a,3a), n=9): 0 no. (%) | Lymphocytes/leukocytes: Above (treatment-emergent nongraded abnormality) (Low (cohorts 1a,2a,3a), n=9): 2 (22) no. (%) | Lymphocytes/leukocytes: Below (treatment-emergent nongraded abnormality) (Low (cohorts 1a,2a,3a), n=9): 0 no. (%) | Monocytes/leukocytes: Above (treatment-emergent nongraded abnormality) (Low (cohorts 1a,2a,3a), n=9): 2 (22) no. (%) | Monocytes/leukocytes: Below (treatment-emergent nongraded abnormality) (Low (cohorts 1a,2a,3a), n=9): 2 (22) no. (%) | Neutrophils/leukocytes: Above (treatment-emergent nongraded abnormality) (Low (cohorts 1a,2a,3a), n=9): 0 no. (%) | Neutrophils/leukocytes: Below (treatment-emergent nongraded abnormality) (Low (cohorts 1a,2a,3a), n=9): 3 (33) no. (%) | Urea: Above (treatment-emergent nongraded abnormality) (Low (cohorts 1a,2a,3a), n=9): 1 (11) no. (%) | Urea: Below (treatment-emergent nongraded abnormality) (Low (cohorts 1a,2a,3a), n=9): 1 (11) no. (%) | Bicarbonate: Above (treatment-emergent nongraded abnormality) (Low (cohorts 1a,2a,3a), n=11): 1 (9) no. (%) | Bicarbonate: Below (treatment-emergent nongraded abnormality) (Low (cohorts 1a,2a,3a), n=11): 0 no. (%) | Alkaline phosphatase: Above (treatment-emergent nongraded abnormality) (Low (cohorts 1a,2a,3a), n=12): 1 (8) no. (%) | Alkaline phosphatase: Below (treatment-emergent nongraded abnormality) (Low (cohorts 1a,2a,3a), n=12): 0 no. (%) | Chloride: Above (treatment-emergent nongraded abnormality) (Low (cohorts 1a,2a,3a), n=12): 1 (8) no. (%) | Chloride: Below (treatment-emergent nongraded abnormality) (Low (cohorts 1a,2a,3a), n=12): 0 no. (%)
